hK5 inh: inhibitors of human kallikrein 5 | inhibition, % at 5 µM | actives 0.59% (n = 210,000) | AID 873 | recombinant hK5, fluorogenic AMC substrate cleavage | Q9Y337;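 active means inhibition of 40% or more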;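 further: 0% = enzyme controls without compound and 100% = no-enzyme blanks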
FXIIa inh 1536: inhibitors of human coagulation factor XIIa; actives 0.3% (n = 220,000); AID 800; purified FXIIa, Boc-QGR-AMC fluorogenic substrate, 2 h; inhibition, % at 5 µM; in the data active means inhibition above about 40%;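 further: 0% = enzyme with no compound and 100% = blank without enzyme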
CTSL1 counter: blocks F. hepatica cathepsin L1 in PFM18AAP counter-screen; recombinant F. hepatica cathepsin L1, Z-Leu-Arg-MCA fluorescence; inhibition, % at 5.96 µM; actives 0.49% (n = 300,000);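 active means inhibition above the mean of all tested compounds plus 3 SD, set per screening campaign, cut at about 17% in these data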;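 further: 0% = plate median of test compound wells and 100% = 1 µM Z-Phe-Ala-diazomethylketone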
Rce1 inh: yeast Ras-converting enzyme inhibition | actives 0.27% (n = 290,000) | calls only | yeast membranes, quenched prenylated peptide cleavage fluorescence | Q03530;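 active means fall in fluorescence gain of 50% or more versus controls, with final raw signal at or below 3038400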;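 further: plate controls were neutral control wells for no effect and wells lacking membranes for full effect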
FXIa inh: blocks human coagulation factor XIa protease activity; AID 798; P03951; purified FXIa, Boc-Glu-Ala-Arg-AMC fluorogenic substrate; inhibition, % at 5 µM; actives 0.14% (n = 220,000);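 active means inhibition of at least 40%; inactive means inhibition below 40%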;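 further: fluorescence of freed AMC excited at 355 nm; 0% = enzyme without compound and 100% = no enzyme blank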
Target sequence (P03951 19-387 limits assumed): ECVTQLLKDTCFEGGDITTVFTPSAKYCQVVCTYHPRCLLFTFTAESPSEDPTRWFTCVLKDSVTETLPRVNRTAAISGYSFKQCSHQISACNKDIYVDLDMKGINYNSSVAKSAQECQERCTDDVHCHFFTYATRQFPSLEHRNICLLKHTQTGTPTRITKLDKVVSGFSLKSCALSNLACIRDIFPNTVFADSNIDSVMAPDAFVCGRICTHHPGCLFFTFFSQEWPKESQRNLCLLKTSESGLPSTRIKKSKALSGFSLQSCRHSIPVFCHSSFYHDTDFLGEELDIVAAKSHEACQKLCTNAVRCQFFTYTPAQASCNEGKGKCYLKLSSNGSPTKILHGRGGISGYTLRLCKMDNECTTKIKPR
Target sequence (P03951 388-625 limits assumed): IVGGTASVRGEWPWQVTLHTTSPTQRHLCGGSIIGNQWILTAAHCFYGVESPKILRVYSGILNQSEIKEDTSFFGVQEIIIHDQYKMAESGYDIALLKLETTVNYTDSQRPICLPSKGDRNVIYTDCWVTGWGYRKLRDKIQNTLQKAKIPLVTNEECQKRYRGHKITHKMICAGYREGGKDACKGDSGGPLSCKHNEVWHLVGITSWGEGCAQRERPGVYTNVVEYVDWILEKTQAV
thrombin 1536: inhibitors of human thrombin; actives 0.26% (n = 220,000); alpha-thrombin, Boc-VPR-AMC fluorogenic substrate cleavage; inhibition, % at 5 µM;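 active means inhibition at or above 40%; inactive means inhibition below 40%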;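 further: 0% = enzyme with no compound and 100% = wells without enzyme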
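Assay system: human alpha-thrombin enzyme. Reagent: Boc-VPR-AMC substrate, 15 µM final. Compound dosing: one concentration per compound, 5 µM, with 0.2% DMSO. Incubation: room-temperature reaction. Technique: AMC fluorescence, 355/460 nm. Measure: % inhibition relative to enzyme controls and enzyme-free blanks.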
* hit, by the source's call; i = inactive; · = no result shown; + = active, no number. A selection: hits, their analogues and other compounds. The true share with any hit is near 1.4%.

SMILES | hK5 inh | FXIIa inh 1536 | CTSL1 counter | Rce1 inh | FXIa inh | thrombin 1536
N/C(=N\OS(=O)(=O)c1ccc2ccccc2c1)c1cccnc1 | · | 6 | 2 | i | -4 | -4
CC(=O)N1CCn2c3c(c4cc(C)ccc42)CCCC31 (stereo unspecified) | 3 | 5 | 3 | i | 2 | -1
CCN(CC(=O)NC(C)(C)C)C(=O)CCl | 5 | 0 | 20* | i | 4 | -9
Cc1ccc2oc(=O)c3cnn(CC(=O)N(CCC(C)C)Cc4ccco4)c3c2c1 | -4 | 6 | 7 | i | 4 | -7
C/C=C(/C)C(=O)O[C@H]1[C@@H](O)c2c(ccc3ccc(=O)oc23)OC1(C)C | -10 | 12 | 2 | + | 4 | 1
CN1CCN(C2=C(Cl)C(=O)N(c3ccc(Cl)cc3)C2=O)CC1 | 5 | 11 | 20* | i | 1 | -1
O=C(Nc1ccc2c(c1)COC2=O)c1ccc(Cl)c(Cl)c1 | · | · | 3 | i | · | ·
O=C(CCl)Nc1nc(-c2ccco2)c(-c2ccco2)s1 | -34 | 3 | 21* | i | 5 | 1
CCN(CC)CCN(C(=O)CCS(=O)(=O)c1ccccc1)c1nc2cc(C)cc(C)c2s1 | · | · | 34* | i | · | ·
CCOC(=O)CC1C(=O)NCCN1C(=O)c1cc2c(=O)n3cccc(C)c3nc2s1 (stereo unspecified) | -23 | -12 | 9 | + | -12 | -14
O=C(NCCc1cccnc1)c1cc(COc2ccc(F)cc2Cl)on1 | · | · | 2 | + | · | ·
O=C(O)C(Cc1ccc(Cl)cc1)NS(=O)(=O)c1ccc(Cl)cc1 (stereo unspecified) | · | · | -1 | i | · | ·
O=C(CCCCl)Nc1c2c(nn1-c1ccccc1)CSC2 | · | · | -6 | i | · | ·
Cc1cc2c(C)nc(N/N=C/c3ccc([N+](=O)[O-])cc3)nc2o1 | 50* | 9 | 0 | i | 13 | 12
O=C(COC(=O)COc1cccc(F)c1)NCCC1=CCCCC1 | -3 | 3 | -10 | · | -3 | -5
